The structures appear in SMILES notation.

Holding throughout (conditions): stereoisomer not certain
One assay has as its target T1, UniProt Q8VFP5.
T1 sequence (whole entry): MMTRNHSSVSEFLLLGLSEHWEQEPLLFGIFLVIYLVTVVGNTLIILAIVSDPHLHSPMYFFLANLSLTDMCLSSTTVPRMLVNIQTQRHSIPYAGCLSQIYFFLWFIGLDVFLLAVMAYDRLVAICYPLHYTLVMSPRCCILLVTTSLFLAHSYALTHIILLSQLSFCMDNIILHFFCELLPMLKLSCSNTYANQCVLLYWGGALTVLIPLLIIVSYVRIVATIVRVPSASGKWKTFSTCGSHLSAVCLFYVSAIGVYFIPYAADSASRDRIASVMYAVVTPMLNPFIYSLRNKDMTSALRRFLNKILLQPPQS
In outline: (§1)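 Assay methods differ from source to source, frequently being transient luciferase assays in mammalian cell lines. For each receptor–molecule pair, the label responsive (active) applies when the original authors judged the measured signal statistically different from baseline, and non-responsive (inactive) applies otherwise.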

A further assay addresses T2, UniProt Q8VG01.
T2 sequence (whole entry): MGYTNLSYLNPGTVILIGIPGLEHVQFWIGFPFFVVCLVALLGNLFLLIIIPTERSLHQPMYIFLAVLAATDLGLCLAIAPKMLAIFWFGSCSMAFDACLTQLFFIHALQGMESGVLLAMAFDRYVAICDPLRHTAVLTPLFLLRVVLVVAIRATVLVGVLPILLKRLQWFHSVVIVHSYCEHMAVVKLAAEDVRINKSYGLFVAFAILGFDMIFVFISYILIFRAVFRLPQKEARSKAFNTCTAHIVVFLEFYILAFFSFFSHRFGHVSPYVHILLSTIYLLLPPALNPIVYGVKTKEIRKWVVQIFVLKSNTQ
In outline: as §1

A further assay deals with T3, UniProt Q8VG27.
T3 sequence (whole entry): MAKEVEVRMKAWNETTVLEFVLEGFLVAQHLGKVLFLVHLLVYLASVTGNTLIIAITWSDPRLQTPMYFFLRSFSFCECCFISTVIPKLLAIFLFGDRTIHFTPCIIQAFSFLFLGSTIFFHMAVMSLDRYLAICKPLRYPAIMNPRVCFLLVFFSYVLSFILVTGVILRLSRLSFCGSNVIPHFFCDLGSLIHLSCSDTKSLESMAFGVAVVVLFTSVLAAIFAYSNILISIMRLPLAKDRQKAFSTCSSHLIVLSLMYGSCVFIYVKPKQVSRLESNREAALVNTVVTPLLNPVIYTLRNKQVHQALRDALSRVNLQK
In outline: as §1

A further assay addresses T4, UniProt Q8VG53.
T4 sequence (whole entry): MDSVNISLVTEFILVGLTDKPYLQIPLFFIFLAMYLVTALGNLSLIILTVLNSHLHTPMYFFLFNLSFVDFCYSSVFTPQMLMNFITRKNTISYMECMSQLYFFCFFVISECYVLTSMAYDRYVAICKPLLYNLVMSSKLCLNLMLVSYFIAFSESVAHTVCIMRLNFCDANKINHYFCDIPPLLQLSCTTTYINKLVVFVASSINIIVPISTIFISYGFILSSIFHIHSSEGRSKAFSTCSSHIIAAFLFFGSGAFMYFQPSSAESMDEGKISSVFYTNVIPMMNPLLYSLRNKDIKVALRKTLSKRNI
In outline:
as §1

Another assay deals with T5, UniProt Q8VG64.
T5 sequence (whole entry): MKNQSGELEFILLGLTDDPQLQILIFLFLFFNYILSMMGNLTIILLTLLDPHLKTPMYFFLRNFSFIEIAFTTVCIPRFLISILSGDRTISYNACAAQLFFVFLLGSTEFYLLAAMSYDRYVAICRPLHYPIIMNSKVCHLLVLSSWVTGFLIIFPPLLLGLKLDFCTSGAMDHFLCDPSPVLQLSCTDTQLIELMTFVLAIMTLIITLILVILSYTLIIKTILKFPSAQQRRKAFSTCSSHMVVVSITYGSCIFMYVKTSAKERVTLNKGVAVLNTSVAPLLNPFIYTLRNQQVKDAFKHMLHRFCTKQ
In outline: as §1

The target of a further assay is T6, UniProt Q8VGB9.
T6 sequence (whole entry): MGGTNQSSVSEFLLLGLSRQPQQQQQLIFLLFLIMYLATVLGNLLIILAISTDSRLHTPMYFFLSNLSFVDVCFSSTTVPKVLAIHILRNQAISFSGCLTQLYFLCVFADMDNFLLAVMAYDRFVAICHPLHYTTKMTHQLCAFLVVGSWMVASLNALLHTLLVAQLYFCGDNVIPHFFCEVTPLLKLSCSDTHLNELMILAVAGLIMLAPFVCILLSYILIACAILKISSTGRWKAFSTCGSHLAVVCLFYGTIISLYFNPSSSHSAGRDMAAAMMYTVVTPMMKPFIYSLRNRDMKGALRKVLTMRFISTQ
In outline:
as §1

The next assay concerns the target T7, UniProt Q8VFZ6.
T7 sequence (whole entry): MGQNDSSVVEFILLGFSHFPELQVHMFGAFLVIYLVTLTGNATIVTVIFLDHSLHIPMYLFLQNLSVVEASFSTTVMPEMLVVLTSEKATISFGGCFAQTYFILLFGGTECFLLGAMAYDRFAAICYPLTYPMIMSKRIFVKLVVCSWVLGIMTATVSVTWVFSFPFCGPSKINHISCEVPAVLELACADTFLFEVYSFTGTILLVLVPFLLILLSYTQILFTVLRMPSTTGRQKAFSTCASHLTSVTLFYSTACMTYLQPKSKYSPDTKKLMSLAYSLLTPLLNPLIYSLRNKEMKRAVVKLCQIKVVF
In outline: as §1

In a further assay the target is T8, UniProt Q8VG22.
T8 sequence (whole entry): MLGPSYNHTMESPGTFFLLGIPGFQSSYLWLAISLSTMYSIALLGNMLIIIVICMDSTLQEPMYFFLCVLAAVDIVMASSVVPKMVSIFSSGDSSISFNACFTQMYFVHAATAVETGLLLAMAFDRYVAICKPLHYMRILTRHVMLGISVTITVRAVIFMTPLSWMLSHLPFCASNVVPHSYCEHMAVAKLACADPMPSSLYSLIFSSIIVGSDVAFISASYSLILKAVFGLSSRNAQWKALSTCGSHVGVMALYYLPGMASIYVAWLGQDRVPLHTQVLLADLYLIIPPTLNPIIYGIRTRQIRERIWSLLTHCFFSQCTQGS
In outline:
as §1

The next assay has as its target T9, UniProt Q8VG49.
T9 sequence (whole entry): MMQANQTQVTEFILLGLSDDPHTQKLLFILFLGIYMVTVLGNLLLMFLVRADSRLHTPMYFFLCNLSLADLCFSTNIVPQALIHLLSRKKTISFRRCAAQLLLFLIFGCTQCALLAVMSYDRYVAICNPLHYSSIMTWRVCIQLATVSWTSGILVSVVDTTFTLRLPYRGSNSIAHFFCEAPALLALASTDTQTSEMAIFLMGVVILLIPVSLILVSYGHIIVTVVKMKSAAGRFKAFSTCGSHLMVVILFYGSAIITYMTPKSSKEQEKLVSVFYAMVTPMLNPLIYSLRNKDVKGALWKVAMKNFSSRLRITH
In outline:
as §1

A further assay deals with T10, UniProt Q8VG77.
T10 sequence (whole entry): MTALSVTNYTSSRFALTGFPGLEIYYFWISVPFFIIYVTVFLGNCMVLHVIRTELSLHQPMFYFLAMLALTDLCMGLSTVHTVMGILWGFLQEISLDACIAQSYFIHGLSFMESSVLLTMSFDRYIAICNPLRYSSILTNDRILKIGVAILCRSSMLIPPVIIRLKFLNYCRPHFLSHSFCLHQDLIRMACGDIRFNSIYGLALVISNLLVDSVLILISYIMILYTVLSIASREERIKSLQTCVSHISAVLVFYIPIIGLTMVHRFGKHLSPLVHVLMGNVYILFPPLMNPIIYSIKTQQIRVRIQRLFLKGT
In outline:
as §1

The target of another assay is T11, UniProt Q8VG96.
T11 sequence (whole entry): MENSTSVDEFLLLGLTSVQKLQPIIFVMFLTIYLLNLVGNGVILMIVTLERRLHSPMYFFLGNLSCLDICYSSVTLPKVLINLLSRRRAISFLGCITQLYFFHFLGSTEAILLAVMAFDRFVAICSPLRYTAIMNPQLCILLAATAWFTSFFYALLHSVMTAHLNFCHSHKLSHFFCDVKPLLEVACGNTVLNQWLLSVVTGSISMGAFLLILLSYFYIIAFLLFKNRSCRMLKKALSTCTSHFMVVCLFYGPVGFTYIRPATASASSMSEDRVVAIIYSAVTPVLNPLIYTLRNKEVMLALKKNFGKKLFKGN
In outline:
as §1

The next assay concerns the target UniProt Q8VG26. In outline: as §1
In the next assay the target is UniProt Q8VG28. In outline: as §1
Sequence of UniProt Q8VG28 (Q8VG28 as listed by the source): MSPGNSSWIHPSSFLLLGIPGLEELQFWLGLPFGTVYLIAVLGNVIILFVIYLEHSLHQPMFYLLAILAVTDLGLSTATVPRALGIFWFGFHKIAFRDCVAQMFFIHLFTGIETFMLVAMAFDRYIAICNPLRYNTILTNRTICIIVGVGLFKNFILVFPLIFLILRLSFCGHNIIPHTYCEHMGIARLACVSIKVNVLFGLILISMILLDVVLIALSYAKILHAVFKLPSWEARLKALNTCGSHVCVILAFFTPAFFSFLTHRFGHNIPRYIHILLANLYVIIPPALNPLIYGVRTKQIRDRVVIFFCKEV

Sequence of UniProt Q8VG26 (Q8VG26 as listed by the source): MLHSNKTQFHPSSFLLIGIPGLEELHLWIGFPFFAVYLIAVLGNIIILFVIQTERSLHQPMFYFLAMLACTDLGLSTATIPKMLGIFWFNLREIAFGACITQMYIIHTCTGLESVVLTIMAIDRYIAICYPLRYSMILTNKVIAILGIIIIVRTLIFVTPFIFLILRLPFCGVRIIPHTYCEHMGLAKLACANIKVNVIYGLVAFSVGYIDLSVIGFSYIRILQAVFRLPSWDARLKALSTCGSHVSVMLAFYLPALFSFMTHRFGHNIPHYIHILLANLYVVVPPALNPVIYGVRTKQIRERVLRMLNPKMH

Turning to `Cc1ccccc1OC(=O)C(C)C`, the “odorant receptor agonist call” value in the assay with UniProt Q8VFP5, in the assay with UniProt Q8VG01, in the assay with UniProt Q8VG27, in the assay with UniProt Q8VG53, with UniProt Q8VG64 and with UniProt Q8VGB9 was “inactive” throughout.

For the compound `C=CC(=C)CCC=C(C)CCC=C(C)C`, the “odorant receptor agonist call” value in the assay with UniProt Q8VFP5, with UniProt Q8VG01, in the assay with UniProt Q8VG27, with UniProt Q8VG53, with UniProt Q8VG64 and with UniProt Q8VGB9 was “inactive” each time.

For the compound `CCCC(=O)C(C)=O`, the “odorant receptor agonist call” value with UniProt Q8VFP5, with UniProt Q8VFZ6, with UniProt Q8VG01, in the assay with UniProt Q8VG27, with UniProt Q8VG49 and with UniProt Q8VG53 was “inactive” throughout. Also, the “odorant receptor agonist call” value in the assay with UniProt Q8VG64, with UniProt Q8VG77, with UniProt Q8VG96 and with UniProt Q8VGB9 was “inactive” in each case. Further, the “odorant receptor agonist call” value in the assay with UniProt Q8VG22 is “active”.

With `COc1cnccn1`, the “odorant receptor agonist call” value with UniProt Q8VFP5, in the assay with UniProt Q8VG01, with UniProt Q8VG27, in the assay with UniProt Q8VG53, in the assay with UniProt Q8VG64 and in the assay with UniProt Q8VGB9 was “inactive” in each case.

As to `O=C([O-])CCCCCCCC(=O)[O-].[H+].[H+]`, the “odorant receptor agonist call” value with UniProt Q8VFP5, with UniProt Q8VG01, with UniProt Q8VG26, with UniProt Q8VG27, with UniProt Q8VG28 and in the assay with UniProt Q8VG53 was “inactive” in each case. For the same compound, the “odorant receptor agonist call” value with UniProt Q8VG64 and in the assay with UniProt Q8VGB9 was “inactive” each time.

`CCc1nccnc1CC`: the “odorant receptor agonist call” value in the assay with UniProt Q8VFP5, in the assay with UniProt Q8VG01, in the assay with UniProt Q8VG27, with UniProt Q8VG53, with UniProt Q8VG64 and in the assay with UniProt Q8VGB9 was “inactive” throughout.

Regarding `CCSCC`, the “odorant receptor agonist call” value with UniProt Q8VFP5, with UniProt Q8VG01, in the assay with UniProt Q8VG27, in the assay with UniProt Q8VG53, in the assay with UniProt Q8VG64 and in the assay with UniProt Q8VGB9 was “inactive” each time.

Regarding `O=C1Cc2ccccc2O1`, the “odorant receptor agonist call” value with UniProt Q8VFP5, with UniProt Q8VFZ6, with UniProt Q8VG01, with UniProt Q8VG27, with UniProt Q8VG49 and in the assay with UniProt Q8VG53 was “inactive” throughout. The “odorant receptor agonist call” value with UniProt Q8VG64, with UniProt Q8VG77, with UniProt Q8VG96 and in the assay with UniProt Q8VGB9 was “inactive” each time. Also, the “odorant receptor agonist call” value in the assay with UniProt Q8VG22 was “active”.

`Cc1ccc2c(c1)OCC(=O)CO2`: the “odorant receptor agonist call” value in the assay with UniProt Q8VFP5, in the assay with UniProt Q8VG01, in the assay with UniProt Q8VG27, in the assay with UniProt Q8VG53, with UniProt Q8VG64 and in the assay with UniProt Q8VGB9 was “inactive” each time.

Turning to `CCOC(=O)C(C)C`, the “odorant receptor agonist call” value with UniProt Q8VFP5, with UniProt Q8VFZ6, with UniProt Q8VG01, with UniProt Q8VG22, in the assay with UniProt Q8VG27 and with UniProt Q8VG49 was “inactive” in each case. The “odorant receptor agonist call” value with UniProt Q8VG53, with UniProt Q8VG64, with UniProt Q8VG77, in the assay with UniProt Q8VG96 and with UniProt Q8VGB9 was “inactive” each time.

For `CC=CC(=O)C1=C(C)CCCC1(C)C`, the “odorant receptor agonist call” value in the assay with UniProt Q8VFP5, in the assay with UniProt Q8VG01, in the assay with UniProt Q8VG27, with UniProt Q8VG53, in the assay with UniProt Q8VG64 and with UniProt Q8VGB9 was “inactive” in each case.

Consider `CCC(C)O` (stereo unspecified), for which the “odorant receptor agonist call” value in the assay with UniProt Q8VFP5, in the assay with UniProt Q8VG01, with UniProt Q8VG27, with UniProt Q8VG53, in the assay with UniProt Q8VG64 and with UniProt Q8VGB9 was “inactive” in each case.

Consider `CCc1ncc(C)nc1CC`, for which the “odorant receptor agonist call” value with UniProt Q8VFP5, in the assay with UniProt Q8VG01, in the assay with UniProt Q8VG27, with UniProt Q8VG53, in the assay with UniProt Q8VG64 and with UniProt Q8VGB9 was “inactive” in each case.

As for `COC(OC)c1ccccc1`, the “odorant receptor agonist call” value with UniProt Q8VFP5, with UniProt Q8VG01, with UniProt Q8VG27, in the assay with UniProt Q8VG53, with UniProt Q8VG64 and with UniProt Q8VGB9 was “inactive” throughout.

Source of the values: the M2OR odorant receptor database.
